High-throughput results as filed in PubChem.
CCR6 antagonist = blocks CCL20-driven beta-arrestin recruitment at human CCR6; CHO-K1 CCR6 PathHunter beta-arrestin, luminescence, CCL20-stimulated; actives 0.49% (n = 340,000); AID 493098; inhibition, % at 20 µM;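 active means compounds whose inhibition of the agonist-driven luminescence signal at 20 µM reaches about 50%, limit read from the data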;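 further: cells stimulated with CCL20 at 14 nM final; plate controls were DMSO with CCL20 for no effect and DMSO without agonist for full effect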
Target sequence (P51684 whole entry, looked up): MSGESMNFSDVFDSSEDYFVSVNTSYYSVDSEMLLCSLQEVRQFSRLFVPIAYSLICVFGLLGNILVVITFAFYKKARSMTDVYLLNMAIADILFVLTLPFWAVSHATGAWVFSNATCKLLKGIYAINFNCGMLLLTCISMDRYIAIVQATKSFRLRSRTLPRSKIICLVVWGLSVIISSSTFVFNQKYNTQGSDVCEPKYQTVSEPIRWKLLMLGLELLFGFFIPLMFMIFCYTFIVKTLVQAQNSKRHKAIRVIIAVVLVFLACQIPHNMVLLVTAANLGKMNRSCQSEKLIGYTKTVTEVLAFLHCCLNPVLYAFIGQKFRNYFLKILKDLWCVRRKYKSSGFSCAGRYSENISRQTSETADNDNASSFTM
HTR2A ag = agonists of mouse serotonin 5-HT2A receptor (HTR2A) | P35363 | CHO-K1 mHTR2A beta-arrestin complementation, luminescence; percent of 30 µM serotonin response | activation, % at 7.6 µM | actives 0.66% (n = 360,000) | AID 624169;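 active means activation above a run cutoff, the mean activation of all tested compounds plus 3 SD, cut at about 14% in these data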;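 further: 0% = plate median of compound wells and 100% = 30 µM serotonin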
APJ agonist = agonists of human APJ apelin receptor; P35414; CHO-K1 APJ PathHunter beta-arrestin, luminescence; 0% DMSO wells, 100% apelin; activation, % at 20 µM; actives 0.11% (n = 330,000); AID 2520;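 active means activation more than six SD over the plate average, tested at 20 µM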;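 further: 0% = DMSO alone and 100% = apelin-13 at 10 nM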
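Material: engineered CHO-K1 APJ arrestin reporter cells; amount: 1000 CHO-K1 reporter cells seeded per well; incubation: compound stimulation 90 min at 25 °C, detection 60 min; signal: luminescent beta-gal fragment complementation, chemiluminescent substrate; read-out basis: APJ agonist activity; controls: DMSO-only wells as negative, 10 nM Apelin-13 as positive control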
APJ antag = APJ receptor antagonism; CHO-K1 APJ beta-arrestin complementation, luminescence; inhibition, % at 20 µM; actives 0.32% (n = 330,000); AID 2521;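 active means inhibition above about 40% at 20 µM, limit read from the data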;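 further: cells challenged with 10 nM apelin-13 agonist together with compound; plate controls were apelin-13 plus DMSO wells for no effect and DMSO wells lacking apelin-13 for full effect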
EBI2 block = antagonists of human EBI2 receptor; P32249; EBI2 beta-arrestin recruitment, luminescence, 7a,25-OHC stimulated; inhibition, % at 5 µM; actives 0.81% (n = 360,000); in the data active means inhibition above about 38%;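 further: enzyme fragment complementation signal reports receptor beta-arrestin coupling in cells; 0% = agonist plus DMSO wells and 100% = wells without agonist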
Target sequence (P32249 whole entry, looked up, the tested form may be a part): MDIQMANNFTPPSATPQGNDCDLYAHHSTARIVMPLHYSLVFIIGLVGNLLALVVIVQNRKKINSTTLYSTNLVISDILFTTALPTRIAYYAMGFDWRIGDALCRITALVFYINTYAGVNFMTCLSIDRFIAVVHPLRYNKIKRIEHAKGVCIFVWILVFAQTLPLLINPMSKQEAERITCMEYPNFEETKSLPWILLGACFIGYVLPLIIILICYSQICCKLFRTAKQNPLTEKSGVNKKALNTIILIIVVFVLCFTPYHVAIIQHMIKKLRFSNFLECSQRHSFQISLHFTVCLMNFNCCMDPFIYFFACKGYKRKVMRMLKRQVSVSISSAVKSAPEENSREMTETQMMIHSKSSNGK
CXCR6 inh = CXCR6 (human) receptor inhibition; AID 602244; actives 0.36% (n = 360,000); CHO-K1 PathHunter CXCR6 beta-arrestin, luminescence; O00574; inhibition, % at 20 µM; in the data active means inhibition above about 34%, passing the limit was not always enough;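 further: antagonist mode with CXCL16 agonist at 10 nM final; 0% = 10 nM CXCL16 with DMSO and 100% = unstimulated wells without agonist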
EBI2 conf = EBI2 (human) antagonism, single concentration confirmation | actives 29% (n = 2,400) | inhibition, % at 5 µM | shares compounds with EBI2 block | EBI2 beta-arrestin luminescence, 7a,25-OHC antagonism;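 active means inhibition of at least 50%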
EBI2 ag = activates EBI2, counter-screen for EBI2 antagonists; 2,400 tested, under 10 active; shares compounds with EBI2 block; activation, % at 5 µM; EBI2-expressing cells, agonist mode, luminescence, 60 min; 0% vehicle, 100% 7α,25-dihydroxycholesterol control;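 active means activation of at least 50%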
bGal cs = beta-galactosidase inhibition counter-screen | shares compounds with EBI2 block | actives 1% (n = 2,400) | inhibition, % at 5 µM | purified beta-galactosidase, luminescent Galacton Star, 15 min;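 active means replicate-average signal at least 3 plate SD below neutral wells, shown as high inhibition, flagging enzyme-inhibiting false positives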;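 further: 0% = DMSO wells with enzyme and 100% = wells lacking enzyme; higher means stronger loss of beta-gal luminescence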
The depositor's hits bear a star; x = not tested or not shown. In the library only some 2.1% were active in any assay of this set; here they are far more common.

SMILES	CCR6 antagonist	HTR2A ag	APJ agonist	APJ antag	EBI2 block	CXCR6 inh	EBI2 conf	EBI2 ag	bGal cs
S=c1[nH]c(-c2ccc(Br)cc2)cn1CCc1ccccc1	-2.2	-4.7	-0.5	-5.3	56.6*	-6.6	40.8	1.7	-0.9
COc1cc2nc(CN3CCN(S(=O)(=O)c4ccc(Br)cc4)CC3)[nH]c(=O)c2cc1OC	11.0	2.9	1.2	2.7	54.6*	-3.4	34.9	1.8	6.0
COc1ccc(CNC(=O)C(=O)NCC2OCCCN2S(=O)(=O)c2cccs2)cc1 (configuration not stated)	14.4	-3.0	-11.1	-14.3	-0.8	-2.9	x	x	x
O=[N+]([O-])c1ccc2c(c1Nc1ccccc1Cl)=NC1(CCCCC1)N=2	8.6	0.7	2.7	-18.0	63.4*	2.5	22.0	-0.4	-11.7
CCOC(=O)C1=CCN(S(=O)(=O)c2ccccc2C)C1c1cccc(Br)c1 (configuration not stated)	x	-4.8	x	x	66.5*	16.9	24.8	-0.8	-12.9
CCN(CC)CCSc1nnc2c3cc(C)ccc3n(Cc3ccccc3)c2n1	17.4	-10.9	-1.5	18.8	74.1*	2.5	51.9*	1.2	-0.6
CC(C)CN(C(=O)c1cccc(S(=O)(=O)N2CCN(Cc3ccccc3)CC2)c1)C1CCS(=O)(=O)C1 (configuration not stated)	11.7	7.2	-4.5	9.1	-4.3	0.9	x	x	x
O=C1NN=C(c2ccc(Br)cc2)CC1c1ccc(Cl)cc1 (configuration not stated)	10.1	5.6	-2.9	-4.4	74.0*	9.5	51.9*	-1.7	-2.4
COc1ccccc1NC(=O)C(C)Sc1nnc2ccccn12 (configuration not stated)	-1.6	1.4	-2.0	-6.8	-0.1	1.4	x	x	x
CC1CCCN(C(=O)CN2C(=O)CSc3ccc(S(=O)(=O)N4CCOCC4)cc32)C1 (configuration not stated)	4.3	6.8	-3.0	9.4	-11.4	-1.8	x	x	x
O=C1CCc2cc(S(=O)(=O)Nc3cccc(Cl)c3)ccc2N1	x	-2.1	x	x	-7.8	-2.8	x	x	x
COCc1cccc(-c2csc(C(C)(O)c3cccc(OC)c3)n2)c1 (configuration not stated)	x	0.9	x	x	4.9	-4.8	x	x	x
COc1cccc(-c2cc(C(=O)N3CCN(Cc4ccc5c(c4)OCO5)CC3)on2)c1	2.8	0.0	-5.1	-44.6	70.2*	-1.7	54.0*	-0.2	-11.1
Cc1ccc(Oc2nc3ccccn3c(=O)c2/C=C(\C#N)C(=O)Nc2c(C)n(C)n(-c3ccccc3)c2=O)c(C)c1	6.6	-4.2	0.4	-4.6	63.4*	3.1	58.2*	2.2	2.8
CC1CCc2c(sc3ncnc(NCCCOC(C)C)c23)C1 (configuration not stated)	20.4	-2.7	2.4	-9.2	45.0*	-13.6	33.1	0.5	1.1
COC(=O)c1cc(=O)n(Cc2ccc(OC)c(OC)c2)c(=Nc2ccc(F)cc2)s1	18.9	-0.5	-3.7	18.9	70.0*	7.1	50.5*	0.2	-9.1
COc1ccc(C)cc1S(=O)(=O)NC1CC1	-2.8	-1.2	1.8	8.7	3.1	-7.2	x	x	x
CS(=O)(=O)c1ccc(Cl)c(NC(=O)CSc2nc3ccccc3c(=O)n2Cc2ccco2)c1	13.9	0.9	-1.5	7.0	7.4	5.9	x	x	x
CO/N=C/c1ccc(Oc2ccc(C)cc2)nc1	18.2	0.2	-1.8	10.2	87.4*	-2.8	73.2*	-0.1	6.5
COc1ccc(/C=C/C(=O)c2cc3c(cc2N)OCO3)cc1	26.9	-2.9	-4.1	20.9	62.7*	11.5	48.5	-0.1	9.6
COc1cc(C(C)=O)ccc1Oc1cnccn1	2.7	2.6	-3.0	6.6	-0.9	0.1	x	x	x
O=C(NCc1ccccc1)c1cc(=O)nc2sc(-c3ccccc3)nn12	12.8	4.2	x	x	43.7*	0.3	26.3	-1.1	-8.7
O=C(CCCN=C1NS(=O)(=O)c2ccccc21)OCC(=O)c1ccccc1Cl	5.2	-4.0	2.1	0.0	-8.3	8.1	x	x	x
CCS(=O)(=O)N1CCN(C(=O)c2ccc(-c3ccccc3)cc2)CC1	-22.8	-3.8	1.5	8.3	83.4*	1.0	56.4*	-0.1	-23.5
Cc1cccc(Oc2ncc(-c3ccc(Cl)cc3)cn2)c1C	6.8	-4.3	1.3	12.2	51.9*	1.3	27.2	0.1	2.3
SMILES	CCR6 antagonist	HTR2A ag	APJ agonist	APJ antag	EBI2 block	CXCR6 inh	EBI2 conf	EBI2 ag	bGal cs
C[C@H](CO)N1C[C@H](C)[C@H](CN(C)C(=O)c2ccccc2F)Oc2ncc(Br)cc2C1=O	x	3.7	x	x	-7.3	-1.8	x	x	x
Cc1cccc(N(C)c2ncnc3onc(-c4ccc(F)cc4)c23)c1C	9.1	-6.8	2.2	-48.7	62.5*	-6.5	26.9	-1.9	-7.2
O=C(O)C1CCCCC1C(=O)NCCCc1ccccc1 (configuration not stated)	0.8	-5.3	6.1	4.5	-13.6	-5.9	x	x	x
COc1cccc(Nc2nc(-c3sc(C)nc3C)cs2)c1	-12.9	-2.6	-2.2	-6.7	47.9*	-3.1	58.8*	0.9	4.1
COc1cc(NC(=O)CCCNC(=O)c2ccc(Cl)cc2)cc(OC)c1OC	6.8	11.3	-4.7	7.3	2.0	-10.5	x	x	x
O=C(c1nc2ccccn2c1CN1CCCC(O)C1)N1CCN(C2CCCCC2)CC1 (configuration not stated)	-10.5	0.1	-0.7	5.8	-11.0	0.5	x	x	x
O=C(CSc1nnc(C23CC4CC(CC(C4)C2)C3)o1)Nc1ccc(N2CCOCC2)c(Cl)c1	-6.0	7.0	2.0	-11.6	58.1*	1.6	19.1	-2.3	-7.0
CC1=C(C(=O)N2CCOCC2)CC(CC(=O)NC2CC2)C(=O)N1CCC1=CCCCC1 (configuration not stated)	x	0.2	x	x	-9.1	1.1	x	x	x
N#Cc1ccc(C(=O)N2CCN(S(=O)(=O)c3ccc(Cl)s3)CC2)cc1	19.8	-8.0	2.8	32.2	55.6*	-5.3	30.8	0.4	7.1
Cc1cc(Oc2nc3ccccn3c(=O)c2/C=C(\C#N)C(=O)NC2CCS(=O)(=O)C2)ccc1Cl (configuration not stated)	17.0	-1.2	2.7	-6.8	49.1*	-15.7	66.0*	-1.5	-14.1
Cc1cc(C)c2c(=O)n(CC(=O)Nc3cccc(F)c3)sc2n1	29.7	0.2	-0.9	-33.0	10.7	9.6	x	x	x
COc1cc2nc(CN3CCN(C(c4ccccc4)c4ccccc4)CC3)[nH]c(=O)c2cc1OC	x	x	-0.8	-6.9	x	x	x	x	x
S=C1NC[C@H](CC2CCCCC2)N1CCc1cccc2ccccc12	20.6	-1.4	-7.6	4.9	51.4*	-2.0	19.6	1.0	7.6
